Reference: ChEMBL document CHEMBL3826877, “Fatty Acid Amide Hydrolase (FAAH), Acetylcholinesterase (AChE), and Butyrylcholinesterase (BuChE): Networked Targets for the Development of Carbamates as Potential Anti-Alzheimer's Disease Agents” (J Med Chem, 2016)

Key:
[1] = molecular target: T1, Acetylcholinesterase (Homo sapiens, UniProt P22303); assay: Inhibition of recombinant human AChE expressed in HEK293 cells using acetylthiocholine iodide as substrate preincubated for 120 mins followed by substrate addition by Ellman's method
Outline: (§1)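 Ellman assay at 37 °C in 0.1 M phosphate pH 8.0 with 340 µM DTNB, 0.02 U/mL enzyme and 550 µM thiocholine substrate. Enzyme and inhibitor preincubated before substrate: AChE 120 min (one compound 60 min), BuChE 15 or 20 min depending on N-substituent. Non-enzymatic blanks run. […] IC50 by linear regression of % inhibition vs log concentration. Mean of 2-3 independent runs in duplicate.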

[2] = molecular target: T2, Fatty-acid amide hydrolase 1 (Rattus norvegicus, UniProt P97612); assay: Inhibition of FAAH in rat brain membrane using N-arachidonoyl-[14C]-ethanolamine as substrate preincubated for 20 mins followed by substrate addition measured after 30 mins by scintillation counting method; assay type: cell membranes
T2 sequence (P97612 whole entry): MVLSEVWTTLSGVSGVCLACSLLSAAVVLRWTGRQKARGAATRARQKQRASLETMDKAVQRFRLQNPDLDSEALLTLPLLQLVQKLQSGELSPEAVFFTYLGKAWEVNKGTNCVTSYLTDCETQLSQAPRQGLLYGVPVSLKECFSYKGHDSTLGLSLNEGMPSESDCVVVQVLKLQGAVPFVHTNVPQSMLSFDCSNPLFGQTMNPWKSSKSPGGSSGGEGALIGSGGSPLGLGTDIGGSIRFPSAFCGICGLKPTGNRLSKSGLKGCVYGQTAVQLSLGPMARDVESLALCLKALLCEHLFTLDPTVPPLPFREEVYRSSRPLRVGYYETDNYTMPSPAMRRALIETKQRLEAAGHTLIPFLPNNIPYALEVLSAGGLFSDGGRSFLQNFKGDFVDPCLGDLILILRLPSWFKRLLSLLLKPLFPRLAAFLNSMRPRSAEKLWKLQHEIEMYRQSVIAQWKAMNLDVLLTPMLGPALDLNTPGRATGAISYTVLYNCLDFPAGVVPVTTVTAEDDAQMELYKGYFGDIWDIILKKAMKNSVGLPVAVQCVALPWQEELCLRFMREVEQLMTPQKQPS
Outline: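 Compound preincubated 20 min at 37 °C with rat brain 10,000 x g membranes (70 µg/sample), then [14C]-AEA (diluted with AEA) added in 50 mM Tris-HCl pH 9.00-10.00, 37 °C, 30 min. [14C]-ethanolamine counted by scintillation after CHCl3/MeOH 1:1 extraction.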

[3] = molecular target: T2, Fatty-acid amide hydrolase 1; assay: Inhibition of FAAH in rat brain membrane using N-arachidonoyl-[14C]-ethanolamine as substrate incubated for 30 mins by scintillation counting method; assay type: cell membranes
Outline: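 Rat brain 10,000 x g membrane fraction (70 µg/sample) co-incubated with compound and [14C]-AEA diluted with unlabelled AEA in 50 mM Tris-HCl, pH 9.00-10.00, 37 °C, 30 min. Released [14C]-ethanolamine measured by scintillation of the aqueous phase after CHCl3/MeOH 1:1 extraction.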

[4] = molecular target: T3, Cholinesterase (Homo sapiens, UniProt P06276); assay: Inhibition of human serum BuChE using butyrylthiocholine iodide as substrate preincubated for 20 mins followed by substrate addition by Ellman's method; outline: as §1
[5] = molecular target: T1, Acetylcholinesterase; assay: Inhibition of recombinant human AChE expressed in HEK293 cells assessed as enzyme carbamoylation using acetylthiocholine iodide as substrate preincubated with enzyme followed by substrate addition by Ellman's method; conditions: TDE = time-dependent effect
[6] = molecular target: T3, Cholinesterase; assay: Inhibition of human serum BuChE assessed as enzyme carbamoylation using butyrylthiocholine iodide as substrate preincubated with enzyme followed by substrate addition by Ellman's method; conditions: TDE = time-dependent effect
[7] = molecular target: T3, Cholinesterase; assay: Inhibition of human serum BuChE using butyrylthiocholine iodide as substrate preincubated for 15 mins followed by substrate addition by Ellman's method; outline: as §1
[8] = molecular target: T2, Fatty-acid amide hydrolase 1; assay: Inhibition of FAAH in rat brain membrane at pH 9 using N-arachidonoyl-[14C]-ethanolamine as substrate preincubated for 10 mins followed by substrate addition measured after 30 mins by scintillation counting method; assay type: cell membranes
Outline: (§2)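 Rat brain 10,000 x g membrane fraction (70 µg/sample) in 50 mM Tris-HCl at pH 9.0 or 7.4, preincubated 10 min with compound. [14C]-AEA diluted with AEA then added, reaction run at 37 °C. [14C]-ethanolamine in the aqueous phase after CHCl3/MeOH 1:1 extraction counted by scintillation.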

[9] = molecular target: T2, Fatty-acid amide hydrolase 1; assay: Inhibition of FAAH in rat brain membrane at pH 7.4 using N-arachidonoyl-[14C]-ethanolamine as substrate preincubated for 10 mins followed by substrate addition measured after 30 mins by scintillation counting method; assay type: cell membranes; outline: as §2
[10] = tested on: SH-SY5Y; assay: Cytotoxicity against human SH-SY5Y assessed as reduction in cell viability at 1 to 50 uM after 24 hrs by MTT assay; assay type: cell-based
Outline: (§3)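 SH-SY5Y neuroblastoma cells grown in DMEM with 2 mM L-glutamine, penicillin/streptomycin and 10% FBS. Cells seeded and cultured overnight at 37°C, 5% CO2. Compounds in DMSO (final under 0.1%) added for 24 h. MTT 0.5 mg/mL added for 3 h, formazan taken up in isopropanol, absorbance read at 620 nm. Viability given relative to vehicle. Three independent experiments in quadruplicate.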

[11] = tested on: Homo sapiens; assay: Binding affinity to AChE in human assessed as enzyme reactivation half life at 1.5 mg/kg, iv dosed over 60 mins infusion; assay type: functional, organism-based
[12] = tested on: SH-SY5Y; assay: Cytotoxicity against human SH-SY5Y assessed as reduction in cell viability at 1 to 25 uM after 24 hrs by MTT assay; assay type: cell-based; outline: as §3
[13] = tested on: SH-SY5Y; assay: Cytotoxicity against human SH-SY5Y assessed as reduction in cell viability at 50 uM after 24 hrs by MTT assay; assay type: cell-based; outline: as §3
[14] = tested on: Homo sapiens; assay: Binding affinity to AChE in human assessed as enzyme reactivation half life at 8 to 40 mg/kg, po; assay type: functional, organism-based
[15] = molecular target: T1, Acetylcholinesterase; assay: Inhibition of recombinant human AChE expressed in HEK293 cells using acetylthiocholine iodide as substrate preincubated for 60 mins followed by substrate addition by Ellman's method; outline: as §1
[16] = molecular target: T1, Acetylcholinesterase; assay: Inhibition of recombinant human AChE expressed in HEK293 cells assessed as pseudo-first order rate constant for enzyme carbamoylation using acetylthiocholine iodide as substrate preincubated for 15 to 120 mins followed by substrate addition by Ellman's method
Outline: (§4)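 Stopped-time assay at pH 8.0, 37 °C, five inhibitor concentrations. AChE: 16.7-167.5 nM, residual activity read at 15, 30, 60, 90 and 120 min. BuChE: 0.46-4.58 nM, read at […], 2, 5, 10, 15 and 30 min. Activities corrected against an uninhibited control at each time. R = R0·exp(−kobs·t)+R∞ fitted to give kobs. k3 obtained from a double-reciprocal plot of kobs vs [I].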

[17] = molecular target: T3, Cholinesterase; assay: Inhibition of human serum BuChE assessed as pseudo-first order rate constant for enzyme carbamoylation using butyrylthiocholine iodide as substrate preincubated for 2 to 30 mins followed by substrate addition by Ellman's method; outline: as §4

T3 sequence (P06276 whole entry): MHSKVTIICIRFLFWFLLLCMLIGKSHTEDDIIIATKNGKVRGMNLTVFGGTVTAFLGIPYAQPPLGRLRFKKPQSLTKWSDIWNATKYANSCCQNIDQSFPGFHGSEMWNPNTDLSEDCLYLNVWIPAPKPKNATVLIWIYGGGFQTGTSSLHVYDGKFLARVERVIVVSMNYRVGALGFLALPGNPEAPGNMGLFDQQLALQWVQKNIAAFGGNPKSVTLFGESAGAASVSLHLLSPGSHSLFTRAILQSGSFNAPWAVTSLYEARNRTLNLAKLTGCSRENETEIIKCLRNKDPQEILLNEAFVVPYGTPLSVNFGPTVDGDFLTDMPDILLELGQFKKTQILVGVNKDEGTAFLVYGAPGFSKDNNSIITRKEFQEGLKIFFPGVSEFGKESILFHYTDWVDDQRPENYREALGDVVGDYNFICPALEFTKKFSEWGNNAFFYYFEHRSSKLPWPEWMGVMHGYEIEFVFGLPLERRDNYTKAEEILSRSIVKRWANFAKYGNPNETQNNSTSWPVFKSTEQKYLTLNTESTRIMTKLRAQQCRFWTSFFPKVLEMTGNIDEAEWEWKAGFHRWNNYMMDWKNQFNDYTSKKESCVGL
T1 sequence (P22303 whole entry): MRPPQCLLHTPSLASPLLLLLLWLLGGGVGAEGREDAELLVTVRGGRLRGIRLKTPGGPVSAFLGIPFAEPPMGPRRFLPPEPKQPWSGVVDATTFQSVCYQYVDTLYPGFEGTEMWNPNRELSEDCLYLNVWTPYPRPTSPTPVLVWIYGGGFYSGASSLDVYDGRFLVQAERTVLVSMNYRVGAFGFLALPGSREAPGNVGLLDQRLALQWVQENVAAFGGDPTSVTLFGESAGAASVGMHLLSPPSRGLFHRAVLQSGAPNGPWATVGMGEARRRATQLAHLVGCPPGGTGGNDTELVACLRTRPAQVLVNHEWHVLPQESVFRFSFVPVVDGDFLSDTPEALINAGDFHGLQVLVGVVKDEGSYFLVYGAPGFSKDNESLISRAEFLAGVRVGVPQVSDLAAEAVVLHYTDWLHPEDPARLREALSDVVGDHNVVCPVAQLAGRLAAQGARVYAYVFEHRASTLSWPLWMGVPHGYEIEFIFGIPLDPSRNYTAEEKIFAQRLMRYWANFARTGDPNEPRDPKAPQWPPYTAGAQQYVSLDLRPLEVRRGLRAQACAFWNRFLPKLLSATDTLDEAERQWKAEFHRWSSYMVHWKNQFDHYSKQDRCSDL

SMILES	IC50 [1]	IC50 [2]	IC50 [3]	IC50 [4]	inhibition [5]	inhibition [6]	IC50 [7]	also measured
CCCCCCCNC(=O)Oc1cccc(CN(C)CCCOc2ccc3c(=O)c4cccnc4oc3c2)c1	0.013 µM	0.202 µM	3.13 µM	0.00069 µM	tde	tde	–	–
CN(CCCOc1ccc2cc(-c3ccc(Cl)cc3)c(=O)oc2c1)Cc1cccc(OC(=O)NCCCCCc2ccccc2)c1	0.9 µM	0.265 µM	1.47 µM	–	tde	tde	0.00351 µM	–
CCCCCCCNC(=O)Oc1cccc(CN(C)CCCCCOc2ccc3ccc(=O)oc3c2)c1	0.0113 µM	0.242 µM	1.29 µM	0.00079 µM	tde	tde	–	–
CN(CCCOc1ccc2ccc(=O)oc2c1)Cc1cccc(OC(=O)NCCCCCc2ccccc2)c1	–	–	–	–	tde	tde	–	IC50 [8]: 0.183 µM; IC50 [9]: 4.1 µM; Activity [10]: Non-toxic
O=C(NCCCCCc1ccccc1)Oc1ccc(Cn2cc(COc3ccc4ccc(=O)oc4c3)nn2)cc1	0.255 µM	0.0285 µM	0.113 µM	–	–	–	0.00117 µM	–
NC(=O)c1cccc(-c2cccc(OC(=O)NC3CCCCC3)c2)c1 [URB-597]	–	–	–	–	–	–	–	Activity [10]: Non-toxic
CN(CCCOc1ccc2c3c(c(=O)oc2c1)CCCC3)Cc1cccc(OC(=O)NCCCCCc2ccccc2)c1	0.0899 µM	1.39 µM	3.48 µM	–	tde	tde	0.00144 µM	–
COc1ccc(-c2cc3cc(OCCCN(C)Cc4cccc(OC(=O)NCCCCCc5ccccc5)c4)ccc3oc2=O)cc1	0.179 µM	0.211 µM	2.83 µM	–	tde	tde	0.00115 µM	–
COc1ccc(-c2cc3ccc(OCCCN(C)Cc4cccc(OC(=O)NCCCCCc5ccccc5)c4)cc3oc2=O)cc1	0.312 µM	0.322 µM	2.33 µM	–	tde	tde	0.0013 µM	–
CCCCCCCNC(=O)Oc1cccc(CN(C)CCCCCOc2ccc3c(c2)Oc2ncccc2C3)c1	0.00692 µM	0.178 µM	2.18 µM	0.00053 µM	tde	tde	–	–
CN(CCCOc1ccc2ccc(=O)oc2c1)Cc1cccc(OC(=O)NCCCCCCc2ccccc2)c1	0.109 µM	0.53 µM	1.79 µM	–	tde	tde	0.00285 µM	–
O=C(NCCCCCc1ccccc1)Oc1ccc(-n2cc(COc3ccc4ccc(=O)oc4c3)nn2)cc1	47.9 µM	0.0433 µM	0.236 µM	–	–	–	1.23 µM	–
CCCCCCCNC(=O)Oc1cccc(Cn2cc(COc3ccc4ccc(=O)oc4c3)nn2)c1	1.04 µM	0.0326 µM	0.109 µM	0.0782 µM	–	–	–	–
CN(CCCCCOc1ccc2ccc(=O)oc2c1)Cc1cccc(OC(=O)NCCCCCc2ccccc2)c1	0.0881 µM	0.12 µM	0.798 µM	–	tde	tde	0.00123 µM	–
O=C(NCCCCCc1ccccc1)Oc1cccc(-n2cc(COc3ccc4ccc(=O)oc4c3)nn2)c1	1.17 µM	0.0447 µM	0.209 µM	–	–	–	0.0152 µM	–
CCCCCCCNC(=O)Oc1cccc(-n2cc(COc3ccc4ccc(=O)oc4c3)nn2)c1	0.702 µM	0.0157 µM	0.0619 µM	0.0712 µM	–	–	–	Activity [10]: Non-toxic
CN(CCCOc1ccc2c(c1)oc(=O)c1ccccc12)Cc1cccc(OC(=O)NCCCCCc2ccccc2)c1	0.39 µM	0.312 µM	1.83 µM	–	tde	tde	0.00119 µM	–
CNC(=O)Oc1ccc2c(c1)[C@]1(C)CCN(C)[C@@H]1N2C	–	–	–	–	–	–	–	T1/2 [11]: 0.5 h
CCCCCCCNC(=O)Oc1cccc(CN(C)CCCOc2ccc3ccc(=O)oc3c2)c1	0.0374 µM	0.0285 µM	0.161 µM	0.00136 µM	–	–	–	Activity [12]: Non-toxic; Activity [13]: Toxic
CCCCCCCNC(=O)Oc1ccc2c(c1)[C@]1(C)CCN(C)[C@@H]1N2C	–	–	–	–	–	–	–	T1/2 [14]: 10 h
CN(CCCOc1ccc2cc(-c3ccccc3)c(=O)oc2c1)Cc1cccc(OC(=O)NCCCCCc2ccccc2)c1	0.125 µM	0.25 µM	1.85 µM	–	tde	tde	0.00206 µM	–
CCCCCCc1ccc(NC(=O)Oc2cccc(CN(C)CCCOc3ccc4ccc(=O)oc4c3)c2)cc1	–	> 50 µM	> 50 µM	–	tde	tde	0.0321 µM	IC50 [15]: 3.8 µM; K [16]: 0.203 min⁻¹; K [17]: 0.461 min⁻¹
O=C(NCCCCCc1ccccc1)Oc1cccc(Cn2cc(COc3ccc4ccc(=O)oc4c3)nn2)c1	0.922 µM	0.0279 µM	0.157 µM	–	–	–	0.0427 µM	–
CCCCCCCNC(=O)Oc1cccc(CN(C)CCCOc2ccc3c4c(c(=O)oc3c2)CCCC4)c1	0.0216 µM	0.306 µM	2.49 µM	0.00027 µM	tde	tde	–	–
CCCCCCCNC(=O)Oc1ccc(-n2cc(COc3ccc4ccc(=O)oc4c3)nn2)cc1	158 µM	0.0213 µM	0.167 µM	122 µM	–	–	–	–
CCCCCCCNC(=O)Oc1ccc(Cn2cc(COc3ccc4ccc(=O)oc4c3)nn2)cc1	0.214 µM	0.055 µM	0.354 µM	0.0159 µM	–	–	–	–
Cc1cc(=O)oc2cc(OCCCN(C)Cc3cccc(OC(=O)NCCCCCc4ccccc4)c3)ccc12	0.0805 µM	0.135 µM	0.459 µM	–	tde	tde	0.00275 µM	–
